These results are taken from PMC3095849 (Bioorganic & medicinal chemistry, 2011).

Counter-ions that a name gives are not always drawn. Like-named read-outs stand apart in the source and are kept apart here.

Assay [1] concerns the target T1, human κ opioid receptor (Homo sapiens, UniProt P41145). The conditions noted are these: cited from earlier work.
Assay [2] has as its target T1, human κ opioid receptor. The assay is described as follows: Opioid binding, [3H]U69,593, CHO membranes. The conditions noted are these: ratio of Ki values μ/κ/δ.
In assay [3] the target is T1, human κ opioid receptor. Description: [35S]GTPγS binding assay, agonist properties, kappa. It is filed as biochemical.
The target in assay [4] is T1, human κ opioid receptor. Description: [35S]GTPγS binding assay, inhibition of U50,488-stimulated binding, kappa. The following applies: read-out: Kappa (Antagonist) IC50; binding stimulated by 100 nM U50,488. It is filed as biochemical. In a few lines: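 Antagonist mode: membranes from CHO cells stably expressing human κ receptor, with 12 concentrations of test compound and 0.08 nM [35S]GTPγS. Buffer: 50 mM Tris-HCl pH 7.4, 3 μM GDP, 3 mM MgCl2, 0.2 mM EGTA, 100 mM NaCl. Incubated 60 min at 30°C. Nonspecific binding: 10 μM GTPγS. Filtered and counted. IC50 and Imax calculated. Three experiments in triplicate, mean ± SEM.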

For assay [5], the target named is human μ opioid receptor (Homo sapiens, UniProt P35372). Description: [35S]GTPγS binding assay, agonist properties, mu. It is filed as biochemical. In a few lines:
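CHO cells stably expressing human μ receptor, grown in DMEM with 10% FBS at 37°C, 5% CO2. Membranes incubated with 12 concentrations of test compound in 50 mM Tris-HCl pH 7.4, 3 μM GDP, 3 mM MgCl2, 0.2 mM EGTA, 100 mM NaCl, plus 0.08 nM [35S]GTPγS, 60 min, 30°C. Nonspecific: 10 μM GTPγS. Filtration, scintillation counting. EC50 and Emax calculated. Three experiments in triplicate.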

human μ opioid receptor, sequence (P35372 whole entry): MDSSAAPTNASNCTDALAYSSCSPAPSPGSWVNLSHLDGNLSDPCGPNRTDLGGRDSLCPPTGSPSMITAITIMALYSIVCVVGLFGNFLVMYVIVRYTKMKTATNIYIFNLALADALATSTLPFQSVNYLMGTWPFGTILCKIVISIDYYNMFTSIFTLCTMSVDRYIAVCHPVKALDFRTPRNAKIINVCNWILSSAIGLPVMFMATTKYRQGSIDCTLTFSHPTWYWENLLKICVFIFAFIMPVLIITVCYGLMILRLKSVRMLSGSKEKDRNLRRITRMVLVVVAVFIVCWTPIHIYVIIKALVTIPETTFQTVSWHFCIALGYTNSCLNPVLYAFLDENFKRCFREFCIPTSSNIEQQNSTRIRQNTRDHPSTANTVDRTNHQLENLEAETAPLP
T1 sequence (P41145 whole entry): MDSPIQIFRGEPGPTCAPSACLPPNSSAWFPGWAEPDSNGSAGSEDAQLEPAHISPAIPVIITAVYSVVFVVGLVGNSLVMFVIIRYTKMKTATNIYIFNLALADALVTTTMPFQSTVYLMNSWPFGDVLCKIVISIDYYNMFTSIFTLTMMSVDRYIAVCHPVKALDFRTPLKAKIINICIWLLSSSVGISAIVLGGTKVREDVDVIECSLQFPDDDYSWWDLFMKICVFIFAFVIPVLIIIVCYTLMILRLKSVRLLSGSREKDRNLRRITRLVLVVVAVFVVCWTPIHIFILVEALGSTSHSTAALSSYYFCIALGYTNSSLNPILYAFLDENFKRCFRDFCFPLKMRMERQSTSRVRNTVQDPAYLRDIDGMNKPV

In the case of `O=C(CCCCCCCCC(=O)Oc1ccc2c(c1)[C@@]13CCCC[C@H]1[C@@H](C2)N(CC1CCC1)CC3)Oc1ccc2c(c1)[C@@]13CCCC[C@H]1[C@@H](C2)N(CC1CCC1)CC3` [Compound 3], the “Selectivity μ : κ : δ” value in assay [1] is 2/1/90.

Turning to `O=C(/C=C/C(=O)Oc1ccc2c(c1)[C@@]13CCCC[C@H]1[C@@H](C2)N(CC1CCC1)CC3)Oc1ccc2c(c1)[C@@]13CCCC[C@H]1[C@@H](C2)N(CC1CCC1)CC3` [Compound 4], the “Selectivity μ : κ : δ” value in assay [1] is reported as 3/1/120.

Turning to `CO[C@@]12CCCC[C@@]13CCN(CC1CCC1)[C@@H]2Cc1ccc(O)cc13` [Compound 8, (−)-14-methoxybutorphanol], the “Selectivity μ : κ : δ” value in assay [2] is 1/1/58. Further, the “Functional character at κ receptor (full/partial agonist)” value in assay [3] was “partial κ agonists”.

For `CO[C@@]12CCCC[C@@]13CCN(CC1CCC1)[C@@H]2Cc1ccc(OC(=O)CCCCCCCCC(=O)Oc2ccc4c(c2)[C@@]25CCCC[C@@]2(OC)[C@@H](C4)N(CC2CCC2)CC5)cc13` [Compound 9b, Bis((−)-14-methoxy-17-N-cyclobutylmethyl)morphinan-3-yl) decanedioate], the “Selectivity μ : κ : δ” value in assay [2] is 1/1/50. Moreover, in assay [3], the “Functional character at κ receptor (full/partial agonist)” value is listed as “partial κ agonists”.

`Nc1nc2cc3c(cc2s1)C[C@@H]1[C@@H]2CCCC[C@]32CCN1CC1CC1` [Compound 10, ATPM]: the “Selectivity μ : κ : δ” value in assay [1] was 31/1/592.

Consider `O=C(CCCCCCCCC(=O)Nc1nc2cc3c(cc2s1)C[C@@H]1[C@@H]2CCCC[C@]32CCN1CC1CC1)Nc1nc2cc3c(cc2s1)C[C@@H]1[C@@H]2CCCC[C@]32CCN1CC1CC1` [Compound 11, Bis((−)-3-aminothiazolo-N-cyclopropyl-methylmorphinan)sebacamide hydrochloride], for which the “Selectivity μ : κ : δ” value in assay [2] is 24/1/460. For the same compound, in assay [3], the “Functional character at κ receptor (full/partial agonist)” value is listed as “full κ agonists”. The IC50 in assay [4] is above 10 µM. Moreover, in assay [5], the “Functional character at μ receptor (full/partial agonist)” value is “partial μ agonists”.

With `c1c2c(cc3sc(NCCCCCCCCCCNc4nc5cc6c(cc5s4)C[C@@H]4[C@@H]5CCCC[C@]65CCN4CC4CC4)nc13)C[C@@H]1[C@@H]3CCCC[C@]23CCN1CC1CC1` [Compound 12, (−)-3,3′-(decane-1,10-diaminothiazolo)bis(cyclopropylmethyl)morphinan hydrochloride], the “Selectivity μ : κ : δ” value in assay [2] is 9/1/140. Also, the “Functional character at κ receptor (full/partial agonist)” value in assay [3] is given as “full κ agonists”. Besides, the IC50 in assay [4] is above 10 µM. Further, the “Functional character at μ receptor (full/partial agonist)” value in assay [5] was “partial μ agonists”.

For `CO[C@@]12CCCC[C@@]13CCN(CC1CCC1)[C@@H]2Cc1ccc(OC(=O)CCCCCCCCC(=O)OCc2ccccc2)cc13` [Compound 13b, Benzyl (−)-14-methoxy-butorphanol-3-yl decanedioate], the “Selectivity μ : κ : δ” value in assay [2] was 1/1/93. In addition, in assay [3], the “Functional character at κ receptor (full/partial agonist)” value is listed as “partial κ agonists”.

Take `C=CCN1CC[C@]23c4c5ccc(OC(=O)CCCCCCCCC(=O)Oc6ccc7c(c6)[C@@]68CCCC[C@@]6(O)[C@@H](C7)N(CC6CCC6)CC8)c4O[C@H]2C(=O)CC[C@@]3(O)[C@H]1C5` [Compound 15a, (5α)-17-Allyl-14-hydroxy-6-oxo-4,5-epoxymorphinan-3-yl-17-((−)-N-cyclobutylmethyl-14-hydroxyl-mophinan-3-yl) decanedioate.]: in assay [2], the “Selectivity μ : κ : δ” value was 3/1/130. The “Functional character at κ receptor (full/partial agonist)” value in assay [3] is “partial κ agonists”.

Take `O=C(CCCCCCCCC(=O)Oc1ccc2c(c1)[C@@]13CCCC[C@@]1(O)[C@@H](C2)N(CC1CCC1)CC3)Oc1ccc2c(c1)[C@@]13CCCC[C@H]1[C@@H](C2)N(CC1CCC1)CC3` [Compound 15b, ((−)-17-N-cyclobutylmethyl)morphinan-3-yl-((−)-14-hydroxyl-17-N-cyclobutylmethyl) morphinan-3-yl) decanedioate]: in assay [2], the “Selectivity μ : κ : δ” value is reported as 1/1/110. For the same compound, the “Functional character at κ receptor (full/partial agonist)” value in assay [3] was “partial κ agonists”.

As for `C=CCN1CC[C@]23c4c5ccc(OC(=O)CCCCCCCCC(=O)Oc6ccc7c(c6)[C@@]68CCCC[C@@]6(OC)[C@@H](C7)N(CC6CCC6)CC8)c4O[C@H]2C(=O)CC[C@@]3(O)[C@H]1C5` [Compound 15c, (5α)-17-allyl-14-hydroxy-6-oxo-4,5-epoxymorphinan-3-yl-((−)-14-methoxyl-17-N-cyclobutylmethyl)morphinan-3-yl) decanedioate], the “Selectivity μ : κ : δ” value in assay [2] is recorded as 4/1/280. In assay [3], the “Functional character at κ receptor (full/partial agonist)” value was “partial κ agonists”.
